From ChEMBL document CHEMBL2203171, “The use of small molecule probes to study spatially separated stimulus-induced signaling pathways” (Bioorg Med Chem Lett, 2012) come the findings set out here.

The structures appear in SMILES notation. Calls of active or inactive are those of the source. No cut-off for these calls is given here.

For one assay, the target named is T1, Toll-like receptor 3 (Mus musculus) (UniProt Q99MB1).
T1 sequence (whole entry): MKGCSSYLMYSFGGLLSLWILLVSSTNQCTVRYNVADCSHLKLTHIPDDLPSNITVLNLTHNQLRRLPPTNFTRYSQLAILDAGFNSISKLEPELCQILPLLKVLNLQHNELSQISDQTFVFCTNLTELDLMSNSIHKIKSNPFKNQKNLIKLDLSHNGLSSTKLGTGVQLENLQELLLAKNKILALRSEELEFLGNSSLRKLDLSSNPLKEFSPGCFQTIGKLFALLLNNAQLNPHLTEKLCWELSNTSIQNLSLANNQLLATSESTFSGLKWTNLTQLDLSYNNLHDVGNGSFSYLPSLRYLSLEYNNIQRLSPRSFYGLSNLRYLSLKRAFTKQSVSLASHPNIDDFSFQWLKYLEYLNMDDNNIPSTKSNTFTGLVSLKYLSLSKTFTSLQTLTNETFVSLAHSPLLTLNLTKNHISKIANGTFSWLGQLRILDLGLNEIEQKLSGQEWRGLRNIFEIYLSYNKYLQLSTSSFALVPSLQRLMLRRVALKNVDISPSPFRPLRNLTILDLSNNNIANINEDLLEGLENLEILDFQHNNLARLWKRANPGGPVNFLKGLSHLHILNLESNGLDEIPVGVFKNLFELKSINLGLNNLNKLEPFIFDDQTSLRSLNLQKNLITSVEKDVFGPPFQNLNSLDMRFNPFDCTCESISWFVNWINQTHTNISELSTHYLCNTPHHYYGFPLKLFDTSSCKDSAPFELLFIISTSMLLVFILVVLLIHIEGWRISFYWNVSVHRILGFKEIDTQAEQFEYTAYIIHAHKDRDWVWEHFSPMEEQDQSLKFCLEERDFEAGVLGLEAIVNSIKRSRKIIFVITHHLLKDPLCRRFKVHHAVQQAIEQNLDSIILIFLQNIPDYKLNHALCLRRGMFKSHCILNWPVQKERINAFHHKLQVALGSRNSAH
The experiment in a line: Inhibition of TRIF recruitment to TLR3 in C57BL/6 mouse BMDM cells assessed as inhibition of pI:pC-induced IkappaBalpha phosphorylation up to 90 mins by Western blot analysis. It counts as cell-based. The gist of the method:
(§1)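 Bone marrow macrophages from C57BL/6 mice, grown in 70% growth medium (DMEM, 10% FBS) plus 30% L929-conditioned medium and given fresh medium 12-14 h before stimulation. Stimuli: IL-1 40 ng/ml, HKSA ~10^8 cfu/ml, pI:pC 50 μg/ml or CpG 10 μg/ml, ± compound at 10 μM (final) added from a 200x DMSO stock. IκBα and p38 profiled by immunoblot. Three independent experiments, quantitated and normalized.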
On to `O=C(CCCCCCCC(=O)ON1C(=O)CCC1=O)Oc1ccc2cc(C(C(=O)NCc3ccccc3)N(C(=O)Cc3ccc4c(c3)OCO4)C3CC3)ccc2c1` (centres undefined), for which the inhibition result is “Active”.

For `O=C(CCCCCN1C(=O)CCC1=O)Oc1ccc2cc(C(C(=O)NCc3ccccc3)N(C(=O)Cc3ccc4c(c3)OCO4)C3CC3)ccc2c1` (centres undefined), the inhibition result is “Active”.

As for `O=C(CCCCCN1C(=O)C=CC1=O)Oc1ccc2cc(C(C(=O)NCc3ccccc3)N(C(=O)Cc3ccc4c(c3)OCO4)C3CC3)ccc2c1` (centres undefined), the inhibition result is “Active”.

A further assay addresses T2, Toll-like receptor 9 (Mus musculus) (UniProt Q9EQU3).
T2 sequence (whole entry): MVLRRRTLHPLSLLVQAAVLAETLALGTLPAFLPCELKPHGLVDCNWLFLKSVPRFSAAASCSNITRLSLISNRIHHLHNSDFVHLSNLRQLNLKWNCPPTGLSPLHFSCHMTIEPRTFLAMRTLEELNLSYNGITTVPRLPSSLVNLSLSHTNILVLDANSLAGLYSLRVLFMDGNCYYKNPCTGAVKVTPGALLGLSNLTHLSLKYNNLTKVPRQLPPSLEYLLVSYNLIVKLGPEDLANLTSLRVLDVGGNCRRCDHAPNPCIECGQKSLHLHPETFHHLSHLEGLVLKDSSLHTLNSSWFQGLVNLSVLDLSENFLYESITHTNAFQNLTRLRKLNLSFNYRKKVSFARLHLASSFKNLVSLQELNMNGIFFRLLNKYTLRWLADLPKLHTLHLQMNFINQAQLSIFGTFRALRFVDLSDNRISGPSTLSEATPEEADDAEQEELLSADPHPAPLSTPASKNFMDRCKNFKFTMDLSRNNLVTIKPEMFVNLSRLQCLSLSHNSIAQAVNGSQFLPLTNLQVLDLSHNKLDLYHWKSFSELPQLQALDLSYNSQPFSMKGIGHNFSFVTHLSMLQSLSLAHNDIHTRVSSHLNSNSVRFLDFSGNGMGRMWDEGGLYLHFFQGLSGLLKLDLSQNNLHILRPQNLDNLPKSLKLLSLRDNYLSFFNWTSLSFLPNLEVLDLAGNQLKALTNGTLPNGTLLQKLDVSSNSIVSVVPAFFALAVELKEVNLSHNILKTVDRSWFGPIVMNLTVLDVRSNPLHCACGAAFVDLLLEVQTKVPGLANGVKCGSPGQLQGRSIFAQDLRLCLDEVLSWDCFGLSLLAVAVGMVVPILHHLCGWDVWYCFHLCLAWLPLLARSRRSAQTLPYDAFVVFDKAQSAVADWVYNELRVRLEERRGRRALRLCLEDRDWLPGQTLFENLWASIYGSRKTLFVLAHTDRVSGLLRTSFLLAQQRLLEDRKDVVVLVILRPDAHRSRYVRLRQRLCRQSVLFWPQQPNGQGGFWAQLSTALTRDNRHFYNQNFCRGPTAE
The experiment in a line: Inhibition of MyD88 recruitment to TLR9 in C57BL/6 mouse BMDM cells assessed as inhibition of CpG-induced IkappaBalpha degradation up to 90 mins by Western blot analysis. In kind it is cell-based. The procedure, abridged:
as §1
As for `O=C(CCCCCCCC(=O)ON1C(=O)CCC1=O)Oc1ccc2cc(C(C(=O)NCc3ccccc3)N(C(=O)Cc3ccc4c(c3)OCO4)C3CC3)ccc2c1` (centres undefined), the inhibition entry was “Active”.

For `O=C(CCCCCN1C(=O)CCC1=O)Oc1ccc2cc(C(C(=O)NCc3ccccc3)N(C(=O)Cc3ccc4c(c3)OCO4)C3CC3)ccc2c1` (centres undefined), the inhibition result is “Active”.

`O=C(CCCCCN1C(=O)C=CC1=O)Oc1ccc2cc(C(C(=O)NCc3ccccc3)N(C(=O)Cc3ccc4c(c3)OCO4)C3CC3)ccc2c1` (centres undefined): the inhibition entry was “Active”.

In the next assay the target is T3, Inhibitor of nuclear factor kappa-B kinase subunit beta (Mus musculus) (UniProt O88351).
T3 sequence (whole entry): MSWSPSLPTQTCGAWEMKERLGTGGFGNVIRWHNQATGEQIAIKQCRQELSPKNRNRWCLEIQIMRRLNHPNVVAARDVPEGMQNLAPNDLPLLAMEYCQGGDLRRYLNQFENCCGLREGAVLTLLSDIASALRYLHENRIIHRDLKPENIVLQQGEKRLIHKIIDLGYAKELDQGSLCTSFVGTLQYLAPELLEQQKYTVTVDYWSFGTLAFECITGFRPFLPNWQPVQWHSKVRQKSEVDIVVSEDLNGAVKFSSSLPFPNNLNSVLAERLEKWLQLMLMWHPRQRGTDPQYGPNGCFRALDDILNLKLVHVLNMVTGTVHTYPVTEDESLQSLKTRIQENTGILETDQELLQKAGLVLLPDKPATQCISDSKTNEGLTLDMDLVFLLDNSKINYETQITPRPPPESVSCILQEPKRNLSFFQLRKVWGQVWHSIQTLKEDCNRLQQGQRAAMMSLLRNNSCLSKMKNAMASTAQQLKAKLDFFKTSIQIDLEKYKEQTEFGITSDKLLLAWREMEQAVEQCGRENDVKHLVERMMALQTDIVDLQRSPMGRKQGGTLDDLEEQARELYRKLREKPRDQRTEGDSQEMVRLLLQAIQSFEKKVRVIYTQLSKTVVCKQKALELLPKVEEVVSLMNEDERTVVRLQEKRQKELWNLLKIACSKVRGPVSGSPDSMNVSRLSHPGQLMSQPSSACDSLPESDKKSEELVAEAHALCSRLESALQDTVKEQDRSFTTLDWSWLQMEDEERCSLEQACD
In words: Inhibition of IKKbeta in C57BL/6 mouse BMDM cells assessed as inhibition of LPS-induced IkappaBalpha degradation at 50 uM up to 90 mins by Western blot analysis. In kind it is cell-based.
In the case of `O=C(CCCCCCCC(=O)ON1C(=O)CCC1=O)Oc1ccc2cc(C(C(=O)NCc3ccccc3)N(C(=O)Cc3ccc4c(c3)OCO4)C3CC3)ccc2c1` (centres undefined), the “inhibition (active/not active)” value is “Active”.

On to `O=C(CCCCCN1C(=O)CCC1=O)Oc1ccc2cc(C(C(=O)NCc3ccccc3)N(C(=O)Cc3ccc4c(c3)OCO4)C3CC3)ccc2c1` (centres undefined), for which the “inhibition (active/not active)” value is “inactive”.

For the compound `O=C(CCCCCN1C(=O)C=CC1=O)Oc1ccc2cc(C(C(=O)NCc3ccccc3)N(C(=O)Cc3ccc4c(c3)OCO4)C3CC3)ccc2c1` (centres undefined), the “inhibition (active/not active)” value was “Active”.
